The values below come from ChEMBL document CHEMBL3046112, “Comparative study of antimicrobial peptides to control citrus postharvest decay caused by Penicillium digitatum” (J Agric Food Chem, 2007).

Series [1] concerns Penicillium digitatum. The series can be described thus: Antimicrobial activity against Penicillium digitatum PHI-26 assessed as microbial growth inhibition after 4 days by microtiter plate assay. Type of series: functional. Summed up:
(§1)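 Microtiter dose–response assay, as previously described. Peptide stocks were 1 mM in 5 mM MOPS pH 7. P. digitatum conidia came from 7–10-day PDA cultures grown at 24 °C and were counted with a hematocytometer. Yeast (YPD, 30 °C) and E. coli (LB, 37 °C) were grown to stationary phase and diluted. Growth was read as OD492 in triplicate. MIC: lowest concentration with no growth after 4 days in all independent experiments, each repeated at least three times.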

In series [2] the test system is Penicillium digitatum. The series can be described thus: Fungicidal activity against Penicillium digitatum PHI-26 conidia assessed as inhibition of conidia viability incubated for 16 hr by colony count assay. The class given is functional, organism-based. Summed up:
(§2)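 P. digitatum conidia (10^4 mL-1) were incubated with peptide (for example 4, 16 or 64 µM) in sterile distilled water for 16 h at room temperature, in triplicate. Samples were then serially diluted and spread on peptide-free PDA to count CFU. Results are given as mean CFU mL-1 ± SD compared with a no-peptide control.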

Series [3] relates to Penicillium digitatum. Nature of the series: Antimicrobial activity against Penicillium digitatum PHI-26 assessed as inhibition of orange postharvest decay progression progression at 2 uM pre-incubated with fungus for 16 hr measured 7 days post fungal inoculation by orange fruit decay assay. Type of series: functional. Summed up:
(§3)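 Orange fruit inoculation (Navelina, Navelate or Lanelate). Each fruit was wounded about 3 mm deep at four equatorial sites. 5 µL of inoculum (10^4 conidia mL-1 with peptide in water, preincubated 16 h at room temperature) went into each wound. Peptide was tested at 32 µM, from 4 to 64 µM, or from 1 to 4 µM. Fruit was held at 20 °C and 90% RH. Infected wounds were scored at 3, 5 and 7 dpi. Three replicas of five fruits each; Tukey mean separation.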

For series [4], the system named is Penicillium digitatum. Nature of the series: Fungicidal activity against Penicillium digitatum PHI-26 conidia assessed as reduction in conidia viability at 4 uM incubated for 16 hr by colony count assay relative to untreated control. Type of series: functional. Summed up:
as §2

The subject of series [5] is Penicillium digitatum. The series can be described thus: Antimicrobial activity against Penicillium digitatum PHI-26 assessed as inhibition of orange postharvest decay progression at 32 uM pre-incubated with fungal conidia for 16 hr by orange fruit decay assay. The class given is functional, organism-based. Summed up: as §3
Series [6] can be described thus: Toxicity in Homo sapiens (human) RBCs assessed as hemolytic activity. The class given is cell-based. Conditions: erythrocyte.
The nature of series [7]: Toxicity in Homo sapiens (human) RBCs assessed as hemolytic activity at 100 uM. The class given is cell-based. Conditions: erythrocyte.
In a further series the test system is Escherichia coli. Nature of the series: Antimicrobial activity against Escherichia coli DH5[alpha] assessed as microbial growth inhibition after 4 days by microtiter plate assay. The class given is functional. Conditions: 96 h. Summed up: as §1
Series [8] has as its system Penicillium digitatum. The series can be described thus: Antimicrobial activity against Penicillium digitatum PHI-26 assessed as inhibition of orange postharvest decay progression progression at 4 uM pre-incubated with fungus for 16 hr measured 7 days post fungal inoculation by orange fruit decay assay. Type of series: functional, organism-based. Summed up:
as §3

For the next series, the system named is Saccharomyces cerevisiae. The series can be described thus: Antimicrobial activity against Saccharomyces cerevisiae FY1679 assessed as microbial growth inhibition after 4 days by microtiter plate assay. Type of series: functional. Conditions: FY1679, 96 h. Summed up:
as §1

For series [9], the system named is Penicillium digitatum. The series can be described thus: Antimicrobial activity against Penicillium digitatum PHI-26 assessed as inhibition of orange postharvest decay progression at 32 uM by orange fruit decay assay. The class given is functional, organism-based. Summed up: (§4)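 Navelina sweet oranges were wounded about 3 mm deep at four equatorial sites. Each wound received 5 µL of 10^4 conidia mL-1 of PHI-26 mixed with peptide in water, inoculated either at once or after 16 h at room temperature. There were three replicas of five fruits, held at 20 °C and 90% RH. Infected wounds were scored at 3, 5 and 7 dpi as mean % ± SD, with Tukey separation.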

In series [10] the test system is Penicillium digitatum. The series can be described thus: Antimicrobial activity against Penicillium digitatum PHI-26 assessed as inhibition of orange postharvest decay progression progression at 32 uM measured 7 days post fungal inoculation by orange fruit decay assay. Type of series: functional, organism-based. Summed up: as §4

Converted amounts (≈) assume the structure as drawn. The source made the active and inactive calls. No cut-off for these calls is given here.

For `CC(=O)N[C@@H](Cc1cnc[nH]1)C(=O)N[C@@H](CCCNC(=N)N)C(=O)N[C@@H](CCCCN)C(=O)N[C@@H](CCCCN)C(=O)N[C@@H](Cc1c[nH]c2ccccc12)C(=O)N[C@@H](Cc1ccccc1)C(=O)N[C@@H](Cc1c[nH]c2ccccc12)C(N)=O`, the MIC with Penicillium digitatum [1] (PHI-26, 96 h) amounted to 4 µM (≈ 4.51 µg/mL); in the series with Escherichia coli, 16 µM (≈ 18.1 µg/mL); with Saccharomyces cerevisiae, 16 µM (≈ 18.1 µg/mL). The inhibition result in the series with Penicillium digitatum [2], with Penicillium digitatum [5] and with Penicillium digitatum [8] was “Active” each time. In addition, the inhibition at 2 µM with Penicillium digitatum [3] is more than 50%. In the series with Penicillium digitatum [4], the “fold change (FC)” value was 2. In addition, the Activity entry in series [6] and in series [7] was “Non-toxic” throughout.
For `CC(=O)N[C@@H](CCCNC(=N)N)C(=O)N[C@@H](CCCNC(=N)N)C(=O)N[C@@H](CCCCN)C(=O)N[C@@H](CCCCN)C(=O)N[C@@H](Cc1c[nH]c2ccccc12)C(=O)N[C@@H](Cc1ccccc1)C(=O)N[C@@H](Cc1c[nH]c2ccccc12)C(N)=O`, the minimal inhibitory concentration (MIC) in the series on Penicillium digitatum [1] (PHI-26, 96 h) was 4 µM (≈ 4.59 µg/mL); in the series with Escherichia coli, 8 µM (≈ 9.18 µg/mL); in the series with Saccharomyces cerevisiae, 16 µM (≈ 18.4 µg/mL). The inhibition entry with Penicillium digitatum [2], in the series on Penicillium digitatum [5] and with Penicillium digitatum [8] was “Active” each time. Also, the “fold change (FC)” value in the series with Penicillium digitatum [4] is given as 2. Further, the Activity entry in [6] and in [7] was “Non-toxic” in each case.
`CC(=O)N[C@H](CCCNC(=N)N)C(=O)N[C@H](CCCNC(=N)N)C(=O)N[C@H](CCCCN)C(=O)N[C@H](CCCCN)C(=O)N[C@H](Cc1c[nH]c2ccccc12)C(=O)N[C@H](Cc1ccccc1)C(=O)N[C@H](Cc1c[nH]c2ccccc12)C(N)=O`: the MIC result in the series with Penicillium digitatum [1] is “Active”.
Still for that read-out and setting: for `CC(=O)N[C@H](Cc1cnc[nH]1)C(=O)N[C@H](CCCNC(=N)N)C(=O)N[C@H](CCCCN)C(=O)N[C@H](CCCCN)C(=O)N[C@H](Cc1c[nH]c2ccccc12)C(=O)N[C@H](Cc1ccccc1)C(=O)N[C@H](Cc1c[nH]c2ccccc12)C(N)=O` the value was “Active”.
Take `CC[C@H](C)[C@H](NC(C)=O)C(=O)N[C@@H](CC(C)C)C(=O)N1CCC[C@H]1C(=O)N[C@@H](Cc1c[nH]c2ccccc12)C(=O)N[C@@H](CCCCN)C(=O)N[C@@H](Cc1c[nH]c2ccccc12)C(=O)N1CCC[C@H]1C(=O)N[C@@H](Cc1c[nH]c2ccccc12)C(=O)N[C@@H](Cc1c[nH]c2ccccc12)C(=O)N1CCC[C@H]1C(=O)N[C@@H](Cc1c[nH]c2ccccc12)C(=O)N[C@@H](CCCNC(=N)N)C(=O)N[C@@H](CCCNC(=N)N)C(N)=O` [Indolicidin]: the inhibition result in the series on Penicillium digitatum [2], with Penicillium digitatum [4] and in the series on Penicillium digitatum [8] was “Active” each time.
For the compound `CC[C@H](C)[C@H](NC(=O)[C@H](CCCCN)NC(=O)[C@H](CCCCN)NC(=O)[C@H](Cc1ccccc1)NC(=O)[C@H](CC(C)C)NC(=O)[C@H](CCCCN)NC(=O)[C@@H](N)CCCCN)C(=O)N[C@@H](CC(C)C)C(=O)N[C@@H](CCCCN)C(=O)N[C@@H](Cc1ccccc1)C(=O)N[C@@H](CC(C)C)C(N)=O` [KKLFKKILKFL-NH2], the MIC with Penicillium digitatum [1] (PHI-26, 96 h) was determined as 4 µM (≈ 5.62 µg/mL); in the series with Escherichia coli, 4 µM (≈ 5.62 µg/mL); in the series on Saccharomyces cerevisiae, 16 µM (≈ 22.5 µg/mL). Further, the inhibition entry with Penicillium digitatum [2] and with Penicillium digitatum [4] was “Active” in each case. For the same compound, in series [6], the Activity entry is reported as “Toxic”.
With `CC[C@H](C)[C@H](NC(=O)[C@H](CCCCN)NC(=O)[C@H](CCCCN)NC(=O)[C@H](Cc1ccccc1)NC(=O)[C@H](CC(C)C)NC(=O)[C@H](CCCCN)NC(=O)[C@@H](N)CCCCN)C(=O)N[C@@H](CC(C)C)C(=O)N[C@@H](CCCCN)C(=O)N[C@H](C(=O)N[C@@H](CC(C)C)C(N)=O)C(C)C` [KKLFKKILKVL-NH2], the MIC in the series on Penicillium digitatum [1] (PHI-26, 96 h) amounted to 4 µM (≈ 5.43 µg/mL); in the series on Escherichia coli, 4 µM (≈ 5.43 µg/mL); in the series on Saccharomyces cerevisiae, 16 µM (≈ 21.7 µg/mL). The inhibition result in the series with Penicillium digitatum [2] and in the series with Penicillium digitatum [4] was “Active” throughout. In series [6], the Activity entry is on record as “Toxic”.
In the case of `CC[C@H](C)[C@H](NC(=O)CN)C(=O)NCC(=O)N[C@@H](C)C(=O)N[C@H](C(=O)N[C@@H](CC(C)C)C(=O)N[C@@H](CCCCN)C(=O)N[C@H](C(=O)N[C@@H](CC(C)C)C(=O)N[C@H](C(=O)N[C@H](C(=O)NCC(=O)N[C@@H](CC(C)C)C(=O)N1CCC[C@H]1C(=O)N[C@@H](C)C(=O)N[C@@H](CC(C)C)C(=O)N[C@H](C(=O)N[C@@H](CO)C(=O)N[C@@H](Cc1c[nH]c2ccccc12)C(=O)N[C@H](C(=O)N[C@@H](CCCCN)C(=O)N[C@@H](CCCNC(=N)N)C(=O)N[C@@H](CCCCN)C(=O)N[C@@H](CCCNC(=N)N)C(=O)N[C@@H](CCC(N)=O)C(=O)N[C@@H](CCC(N)=O)C(N)=O)[C@@H](C)CC)[C@@H](C)CC)[C@@H](C)O)[C@@H](C)O)C(C)C)C(C)C` [MELITTIN], the MIC in the series with Penicillium digitatum [1] (PHI-26, 96 h) came to 2 µM (≈ 5.69 µg/mL); in the series on Saccharomyces cerevisiae, 16 µM (≈ 45.5 µg/mL). Besides, the inhibition entry in the series on Penicillium digitatum [9], with Penicillium digitatum [2], in the series with Penicillium digitatum [4], with Penicillium digitatum [5] and with Penicillium digitatum [8] was “inactive” in each case. Besides, in series [6], the Activity result is “Toxic”. The inhibition entry in the series on Penicillium digitatum [10] was “Active”.
With Ac-RFWWFRRR-NH2, the minimal inhibitory concentration (MIC) in the series with Penicillium digitatum [1] (PHI-26, 96 h) was 4 µM; in the series on Escherichia coli, 8 µM; in the series on Saccharomyces cerevisiae, 32 µM. Besides, the inhibition entry in the series with Penicillium digitatum [9], with Penicillium digitatum [2], in the series with Penicillium digitatum [5] and in the series with Penicillium digitatum [8] was “Active” each time. In the series with Penicillium digitatum [4], the “fold change (FC)” value is 2. Further, in series [7], the Activity entry is listed as “Non-toxic”.
As for Ac-RKKWFW-NH2, the MIC in the series with Penicillium digitatum [1] (PHI-26, 96 h) is 4 µM; with Escherichia coli, 32 µM; in the series with Saccharomyces cerevisiae, 32 µM. The inhibition entry with Penicillium digitatum [2] and in the series with Penicillium digitatum [5] was “Active” each time. Further, in the series with Penicillium digitatum [4], the “fold change (FC)” value came to 2. The Activity entry in series [6] and in series [7] was “Non-toxic” in each case.

As usually defined, the MIC is the least concentration at which growth counts as inhibited. One may read the inhibition as the drop in the measured response relative to a control, in per cent.
